Apaf1 activ: human Apaf-1 activation; Apaf-1 apoptosome caspase-3 activation, DEVD-Rh110 fluorescence; stronger effect = lower value; O14727; activity change, negative = activation, % at 20 µM; hit rate 0.31% among 330,000;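 active = activity change at or below -40% at 20 µM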
Target sequence (O14727 whole entry, looked up): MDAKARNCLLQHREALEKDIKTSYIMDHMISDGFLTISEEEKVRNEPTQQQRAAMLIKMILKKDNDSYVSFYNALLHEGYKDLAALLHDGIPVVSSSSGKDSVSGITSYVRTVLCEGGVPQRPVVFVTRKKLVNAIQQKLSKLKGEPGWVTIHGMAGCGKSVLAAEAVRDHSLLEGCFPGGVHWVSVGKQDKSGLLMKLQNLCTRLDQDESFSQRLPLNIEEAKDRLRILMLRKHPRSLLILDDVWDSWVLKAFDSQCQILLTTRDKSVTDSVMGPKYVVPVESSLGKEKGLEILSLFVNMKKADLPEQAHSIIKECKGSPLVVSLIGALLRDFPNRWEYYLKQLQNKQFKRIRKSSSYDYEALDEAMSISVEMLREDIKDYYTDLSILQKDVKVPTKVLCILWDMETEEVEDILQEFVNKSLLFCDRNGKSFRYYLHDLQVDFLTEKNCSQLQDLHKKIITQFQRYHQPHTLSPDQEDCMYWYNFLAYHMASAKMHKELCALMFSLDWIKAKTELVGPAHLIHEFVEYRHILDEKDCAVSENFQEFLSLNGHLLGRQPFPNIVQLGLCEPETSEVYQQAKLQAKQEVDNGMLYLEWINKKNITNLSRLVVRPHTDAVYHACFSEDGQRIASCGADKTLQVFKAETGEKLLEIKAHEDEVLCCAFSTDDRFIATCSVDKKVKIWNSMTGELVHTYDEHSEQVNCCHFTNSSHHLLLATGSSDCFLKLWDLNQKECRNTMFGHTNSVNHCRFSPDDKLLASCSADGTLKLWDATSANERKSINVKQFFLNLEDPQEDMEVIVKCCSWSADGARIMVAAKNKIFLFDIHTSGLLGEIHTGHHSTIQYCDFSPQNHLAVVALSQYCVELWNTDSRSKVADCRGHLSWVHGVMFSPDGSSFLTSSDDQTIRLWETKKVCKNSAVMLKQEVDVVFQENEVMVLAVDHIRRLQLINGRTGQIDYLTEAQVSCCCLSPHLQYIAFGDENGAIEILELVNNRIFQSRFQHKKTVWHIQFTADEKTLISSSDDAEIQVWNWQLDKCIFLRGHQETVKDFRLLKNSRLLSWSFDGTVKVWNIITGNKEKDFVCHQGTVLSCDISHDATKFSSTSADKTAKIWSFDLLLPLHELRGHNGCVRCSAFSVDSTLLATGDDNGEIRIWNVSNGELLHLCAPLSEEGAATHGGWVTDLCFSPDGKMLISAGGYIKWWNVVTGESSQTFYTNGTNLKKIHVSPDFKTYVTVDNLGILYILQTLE
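Material: biochemical Apaf-1 apoptosome reconstitution; Medium: 20 mM HEPES buffer, pH 7.5, containing CHAPS and BSA; Reagent: dATP, cytochrome c, and (Z-DEVD)2-Rh110 caspase-3 substrate; Times: 30 min preincubation, 50 min reaction, room temperature; Signal: Rh110 fluorescence, excitation 480 nm, emission 540 nm; Measure: Caspase-3 activity via Apaf-1.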
Rh110 act interf: Rh110 signal interference in Apaf-1 activator counter-screen; shares compounds with Apaf1 activ; Rh110 fluorescence interference, quenched caspase reaction, Ex480/Em540; fluorescence interference (activity change), % at 20 µM, hits read low; 980 tested, under 10 active; AID 504616;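 active = mean activity change at or below -40% when tested at 20 µM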
Apaf-1 act conf: Apaf-1 (human) activation, single-dose confirmed | shares compounds with Apaf1 activ | reconstituted apoptosome caspase-3 activity, DEVD-Rh110 fluorescence; stronger effect = lower value | activity change, negative = activation, % at 20 µM | hit rate 5% among 980;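 active = mean activity change at or below -40%, meaning activation of 40% or more, at 20 µM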
* marks the source's active call; other numbers are inactive results; · = no result shown. A selection follows.

SMILES | Apaf1 activ | Rh110 act interf | Apaf-1 act conf
CCc1ccc(N2C(=O)C(Cl)=C(Nc3ccc(C(=O)N4CCCC4)cc3)C2=O)cc1 | 41.4 | · | ·
O=C(CSc1ccccn1)N1CCN(c2ccccc2)CC1 | -49.0* | -9.6 | 6.2
CCOC(=O)c1c2c(n(C)c1COC)C(=O)C(=O)c1ccc(Br)cc1-2 | 96.8 | · | ·
Cc1cc2cc(CNC(=O)Nc3cccc(Cl)c3)ccc2n1C | 48.7 | · | ·
NC(N)=N/N=C/c1ccc(OCc2ccccc2Cl)cc1 | 42.9 | · | ·
CCOc1cc(/C=N/NC(=O)C(=O)NCCCOC(C)C)cc(Br)c1O | -173.2* | -0.4 | 12.1
O=C(CSc1nncc2ccccc12)N1CCOCC1 | -543.2* | 1.0 | 7.0
CCN(CC)C(=O)[C@H]1C[C@H](CC(=O)NCc2cccc(C(F)(F)F)c2)C(=O)N2CCc3c([nH]c4ccc(Cl)cc34)[C@]12C | 46.4 | · | ·
Cc1ccc(-c2nc3ncccn3c2NC(=O)C2CC2)cc1 | -51.8* | -0.5 | 13.2
COc1ccc(C(=O)n2nc(-c3ccccc3)nc2N)cc1OC | -363.1* | -5.8 | 9.8
Cc1[nH]n(-c2ccc([N+](=O)[O-])cc2)c(=O)c1/C=N/N1CCOCC1 | 44.5 | · | ·
CC1CC2(CCCCC2)N2C(=O)C(=O)c3cccc1c32 (stereo not drawn) | 41.0 | · | ·
O=C(/C=C/c1cc[n+](CC(=O)c2ccc3cccc4c3c2CC4)cc1)c1ccc2cccc3c2c1CC3 | 58.5 | · | ·
CC1(C)Cc2cccc(OCC(=O)N3CCN(c4cccc(C(F)(F)F)c4)CC3)c2O1 | 44.6 | · | ·
COc1cc2nc(Nc3ccc(C)c(Cl)c3)nc(N)c2cc1OC | 45.1 | · | ·
Cc1nnc(SCC(=O)NCc2ccco2)n1Cc1ccccc1 | -428.3* | -4.6 | 13.1
O=C(NCCc1ccccc1)c1ccccc1SCC(=O)N1CCCC1 | 60.3 | · | ·
O=C1CC(N2CCN(C3CCc4ccccc4C3)CC2)C(=O)N1c1ccccc1 (stereo not drawn) | -43.1* | 13.3 | 18.0
CCN(CC)CC(=O)Nc1c(C)cccc1C | -4.6 | · | ·
COc1ccc(-n2nc3c(N4CCC(C(=O)NCc5ccccc5C)CC4)nnc(C)c3c2C)cc1 | 59.0 | · | ·
O=C(CSc1ncnc2ccccc12)Nc1cccc(S(=O)(=O)N2CCCC2)c1 | -42.9* | 2.1 | 0.6
Cc1cc(C(=O)NC(=S)Nc2cccc(C(=O)O)c2C)ccc1[N+](=O)[O-] | -53.7* | -0.4 | 10.8
CC1(C)C=C2C(=NN(c3ccccc3)C(N)=C2C#N)CO1 | 47.4 | · | ·
COc1ccc(-n2c(N)c(C(=O)NCc3ccco3)c3nc4ccccc4nc32)c(OC)c1 | 64.7 | · | ·
CCOC(=O)Cc1csc(N/C(=N/S(=O)(=O)c2ccc(Cl)cc2)c2ccccc2)n1 | 63.2 | · | ·
SMILES | Apaf1 activ | Rh110 act interf | Apaf-1 act conf
COc1ccc(C(=O)Nc2ccccc2C(=O)N(Cc2ccco2)C(C(N)=O)C(C)C)cc1 (stereo not drawn) | -351.3* | 4.2 | 15.2
O=C(CCn1c2c(c3ccccc31)CCCC2)NNC(=O)c1ccc(Cl)c([N+](=O)[O-])c1 | 88.6 | · | ·
N=c1n(CC(=O)c2ccc(Br)cc2)c2ccccc2n1Cc1ccccc1 | 53.4 | · | ·
COc1ccc(NCc2cc3cc(OC)ccc3[nH]c2=O)cc1 | 47.3 | · | ·
O=C(N/C(=C\c1ccccc1Cl)C(=O)N1CCOCC1)c1ccc([N+](=O)[O-])cc1 | -308.5* | 8.8 | 9.4
Cc1ccc(S(=O)(=O)NCc2ccc3c(c2)cc(C)n3C)cc1 | 50.6 | · | ·
COc1ccc(Nc2ccc3c(c2)=NC2(CCCCC2)[N+]=3[O-])cc1 | 79.7 | · | ·
CCOC(=O)c1c(CSC(=N)N)n(-c2ccc(C)cc2)c2cc(Br)c(OC(C)=O)cc12 | 45.8 | · | ·
O=C1c2ccccc2-c2c1nc1c([n+]2[O-])CCCC1 | 41.6 | · | ·
CCOC(=O)c1nn(-c2ccccc2C)c(=O)c2c(N)scc12 | 46.7 | · | ·
Cc1ccc2c(c1)c1cccc3c1n2CCN3CCC(N)=O | 51.3 | · | ·
COc1ccc(C(=O)NCC23C=CC(O2)C2C(=O)N(Cc4ccccc4)C(=O)C23)cc1 (stereo not drawn) | -75.2* | -1.2 | 15.0
COc1ccccc1CNC(=O)CN1C(=O)NC(c2ccccc2)(c2ccc(C)c(C)c2)C1=O (stereo not drawn) | 65.9 | · | ·
O=C1C=C(Nc2cccc3cccnc23)c2ccccc2C1=O | 47.3 | · | ·
COc1ccc(CCNC(=O)CSc2nnc(-c3ccco3)c(-c3ccco3)n2)cc1OC | 42.5 | · | ·
CC1=NN(c2ccccc2)C(=O)/C1=C/c1ccc[nH]1 | -138.2* | 3.0 | 12.0
S=C(Nc1ccc(N2CCOCC2)cc1)Nc1ccc2nc(-c3ccco3)c(-c3ccco3)nc2c1 | 41.3 | · | ·
Cc1ccc(-n2nc3ccc(NC(=O)C(C)C)cc3n2)cc1 | -151.8* | 4.6 | 7.2

Bioassay records as filed in PubChem.
